Converted amounts (≈) assume the structure as drawn. The source made the active and inactive calls. The rule behind the calls is not given here.
Assays:
[1] = test system: Actinobacillus pleuropneumoniae; test: Antibacterial activity against Actinobacillus pleuropneumoniae after 48 hrs by CLSI protocol based broth microdilution assay; format: functional
Method in brief: (§1)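 Strains (B. subtilis PY79, P. peoriae LMG1611, S. aureus Newman, S. agalactiae ATCC27956, E. coli ATCC25922, P. aeruginosa PA14, P. fluorescens LMG1794, X. campestris Xg, A. pleuropneumoniae) were grown overnight in TSB at 30 °C with shaking, then suspended in Mueller-Hinton broth, final OD600 0.01. Twofold-series compound, 100 to 0.78 μM, from 20 mM DMSO stock. Incubated 48 h, 30 °C, 250 rpm; OD600 read; MIC.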

Escherichia coli = test: Antibacterial activity against Escherichia coli after 48 hrs by CLSI protocol based broth microdilution assay; format: functional; method in brief: as §1
Pseudomonas aeruginosa = test: Antibacterial activity against Pseudomonas aeruginosa after 48 hrs by CLSI protocol based broth microdilution assay; format: functional; method in brief: as §1
Pseudomonas fluorescens = test: Antibacterial activity against Pseudomonas fluorescens after 48 hrs by CLSI protocol based broth microdilution assay; format: functional; method in brief: as §1
Xanthomonas campestris = test: Antibacterial activity against Xanthomonas campestris after 48 hrs by CLSI protocol based broth microdilution assay; format: functional; method in brief: as §1
Bacillus subtilis = test: Antibacterial activity against Bacillus subtilis after 48 hrs by CLSI protocol based broth microdilution assay; format: functional; method in brief: as §1
[2] = Antibacterial activity against Paenibacillus peoriae after 48 hrs by CLSI protocol based broth microdilution assay; format: functional; method in brief: as §1
Staphylococcus aureus = test: Antibacterial activity against Staphylococcus aureus after 48 hrs by CLSI protocol based broth microdilution assay; format: functional; method in brief: as §1
Streptococcus agalactiae = test: Antibacterial activity against Streptococcus agalactiae after 48 hrs by CLSI protocol based broth microdilution assay; format: functional; method in brief: as §1
Cryptococcus neoformans = test: Antifungal activity against Cryptococcus neoformans after 48 hrs by CLSI protocol based broth microdilution assay; format: functional
Candida albicans = test: Antifungal activity against Candida albicans after 48 hrs by CLSI protocol based broth microdilution assay; format: functional
Aspergillus niger = test: Antifungal activity against Aspergillus niger after 48 hrs by CLSI protocol based broth microdilution assay; format: functional
Method in brief: (§2)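 Molds (A. niger, F. oxyporum, F. solani, Mucorales TM29) were grown 4 days at 25 °C on PDA, and spores were harvested in sterile water and counted by hemacytometer. Spores (2 × 10⁴ mL⁻¹) went into L-glutamine RPMI 1640, MOPS-buffered to pH 7.0, with serially diluted compound (top 100 μM). Incubated 2 days at room temperature; OD600 read; MIC.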

Fusarium oxysporum = test: Antifungal activity against Fusarium oxysporum after 48 hrs by CLSI protocol based broth microdilution assay; format: functional; method in brief: as §2
Fusarium solani = test: Antifungal activity against Fusarium solani after 48 hrs by CLSI protocol based broth microdilution assay; format: functional; method in brief: as §2
Mucorales = test: Antifungal activity against Mucorales after 48 hrs by CLSI protocol based broth microdilution assay; format: functional; method in brief: as §2
[3] = test system: hmqA (Burkholderia ambifaria); test: Inhibition of beta-galactosidase hmqA mutant (Burkholderia ambifaria) by lacZ reporter gene assay

Row | Structure (SMILES) | MIC [1] | MIC (Escherichia coli) | MIC (Pseudomonas aeruginosa) | MIC (Pseudomonas fluorescens) | MIC (Xanthomonas campestris) | MIC (Bacillus subtilis) | MIC [2] | MIC (Staphylococcus aureus) | MIC (Streptococcus agalactiae) | MIC (Cryptococcus neoformans) | MIC (Candida albicans) | MIC (Aspergillus niger) | MIC (Fusarium oxysporum) | MIC (Fusarium solani) | MIC (Mucorales) | Activity [3]
1 | CCCC/C=C/Cc1c(C)c(=O)c2ccccc2n1O | 1.56 µM (≈ 0.423 µg/mL) | 25 µM (≈ 6.78 µg/mL) | 50 µM (≈ 13.6 µg/mL) | 50 µM (≈ 13.6 µg/mL) | 6.25 µM (≈ 1.7 µg/mL) | 1.56 µM (≈ 0.423 µg/mL) | 1.56 µM (≈ 0.423 µg/mL) | 1.56 µM (≈ 0.423 µg/mL) | 1.56 µM (≈ 0.423 µg/mL) | 50 µM (≈ 13.6 µg/mL) | > 100 µM | > 100 µM | > 100 µM | > 100 µM | > 100 µM | 
2 | CCCCC/C=C/Cc1[nH]c2ccccc2c(=O)c1C | 1.56 µM (≈ 0.42 µg/mL) | 100 µM (≈ 26.9 µg/mL) | 50 µM (≈ 13.5 µg/mL) | 25 µM (≈ 6.73 µg/mL) | 100 µM (≈ 26.9 µg/mL) | 1.56 µM (≈ 0.42 µg/mL) | 12.5 µM (≈ 3.37 µg/mL) | 1.56 µM (≈ 0.42 µg/mL) | 1.56 µM (≈ 0.42 µg/mL) | 1.56 µM (≈ 0.42 µg/mL) | > 100 µM | > 100 µM | > 100 µM | > 100 µM | 12.5 µM (≈ 3.37 µg/mL) | Active
3 | CCCCCC/C=C/Cc1c(C)c(=O)c2ccccc2n1O | 1.56 µM (≈ 0.467 µg/mL) | 6.25 µM (≈ 1.87 µg/mL) | 12.5 µM (≈ 3.74 µg/mL) | 25 µM (≈ 7.49 µg/mL) | 12.5 µM (≈ 3.74 µg/mL) | 3.13 µM (≈ 0.937 µg/mL) | 1.56 µM (≈ 0.467 µg/mL) | 1.56 µM (≈ 0.467 µg/mL) | 1.56 µM (≈ 0.467 µg/mL) | 6.25 µM (≈ 1.87 µg/mL) | > 100 µM | > 100 µM | > 100 µM | > 100 µM | > 100 µM | 
4 | CCCCCC/C=C/Cc1[nH]c2ccccc2c(=O)c1C | 1.56 µM (≈ 0.442 µg/mL) | 100 µM (≈ 28.3 µg/mL) | > 100 µM | 50 µM (≈ 14.2 µg/mL) | 100 µM (≈ 28.3 µg/mL) | 1.56 µM (≈ 0.442 µg/mL) | 12.5 µM (≈ 3.54 µg/mL) | 1.56 µM (≈ 0.442 µg/mL) | 1.56 µM (≈ 0.442 µg/mL) | 1.56 µM (≈ 0.442 µg/mL) | > 100 µM | > 100 µM | 12.5 µM (≈ 3.54 µg/mL) | 6.25 µM (≈ 1.77 µg/mL) | 12.5 µM (≈ 3.54 µg/mL) | 
5 | CCCC/C=C/Cc1[nH]c2ccccc2c(=O)c1C | 3.13 µM (≈ 0.799 µg/mL) | 100 µM (≈ 25.5 µg/mL) | > 100 µM | 25 µM (≈ 6.38 µg/mL) | 100 µM (≈ 25.5 µg/mL) | 1.56 µM (≈ 0.398 µg/mL) | 12.5 µM (≈ 3.19 µg/mL) | 1.56 µM (≈ 0.398 µg/mL) | 1.56 µM (≈ 0.398 µg/mL) | 3.13 µM (≈ 0.799 µg/mL) | > 100 µM | > 100 µM | 12.5 µM (≈ 3.19 µg/mL) | > 100 µM | 6.25 µM (≈ 1.6 µg/mL) | Active
6 | CCCCC/C=C/Cc1c(C)c(=O)c2ccccc2n1O | 1.56 µM (≈ 0.445 µg/mL) | 6.25 µM (≈ 1.78 µg/mL) | 25 µM (≈ 7.13 µg/mL) | 25 µM (≈ 7.13 µg/mL) | 3.13 µM (≈ 0.893 µg/mL) | 1.56 µM (≈ 0.445 µg/mL) | 1.56 µM (≈ 0.445 µg/mL) | 1.56 µM (≈ 0.445 µg/mL) | 1.56 µM (≈ 0.445 µg/mL) | 12.5 µM (≈ 3.57 µg/mL) | > 100 µM | > 100 µM | > 100 µM | > 100 µM | > 100 µM | 
